Laboratory results from ChEMBL document CHEMBL5715938, “The protein kinase Cbeta-selective inhibitor, Enzastaurin (LY317615.HCl), suppresses signaling through the AKT pathway, induces apoptosis, and suppresses growth of human colon cancer and glioblastoma xenografts” (Cancer Res, 2005).
The source made the active and inactive calls. No cut-off for these calls is given here.

Columns and labels:
[1] = test system: MOLT-4; assay: Antiproliferative activity against human MOLT-4 cells assessed as reduction in cell growth upto 10 uM measured after 6 days by propidium iodide staining based analysis; type: functional; details: time 6.0 day
In short: (§1)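 ATCC-sourced lines grown without antibiotics; 1,000 cells/well in 1% FBS medium, refed ±drug on days 1 and 4 over a 6-day course. On day 7, propidium iodide (10 μg/mL in D-PBS) read after 30 min for nonviable cells, plate frozen at -80°C 2 h, thawed and reread; proliferative index = postfreeze minus prefreeze signal.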

[2] = test system: Hs-578T; assay: Antiproliferative activity against human Hs-578T cells assessed as reduction in cell growth upto 10 uM measured after 6 days by propidium iodide staining based analysis; type: functional; details: time 6.0 day; in short: as §1
[3] = test system: BT-549; assay: Antiproliferative activity against human BT-549 cells assessed as reduction in cell growth upto 10 uM measured after 6 days by propidium iodide staining based analysis; type: functional; details: time 6.0 day; in short: as §1
[4] = test system: HOP-62; assay: Antiproliferative activity against human HOP-62 cells assessed as reduction in cell growth upto 10 uM measured after 6 days by propidium iodide staining based analysis; type: functional; details: time 6.0 day; in short: as §1
[5] = test system: NCI-H322M; assay: Antiproliferative activity against human NCI-H322M cells assessed as reduction in cell growth upto 10 uM measured after 6 days by propidium iodide staining based analysis; type: functional; details: time 6.0 day; in short: as §1
[6] = test system: NCI-H460; assay: Antiproliferative activity against human NCI-H460 cells assessed as reduction in cell growth upto 10 uM measured after 6 days by propidium iodide staining based analysis; type: functional; details: time 6.0 day; in short: as §1
[7] = test system: 786-0; assay: Antiproliferative activity against human 786-0 cells assessed as reduction in cell growth upto 10 uM measured after 6 days by propidium iodide staining based analysis; type: functional; details: time 6.0 day; in short: as §1
[8] = test system: A498; assay: Antiproliferative activity against human A498 cells assessed as reduction in cell growth upto 10 uM measured after 6 days by propidium iodide staining based analysis; type: functional; details: time 6.0 day; in short: as §1
[9] = test system: ACHN; assay: Antiproliferative activity against human ACHN cells assessed as reduction in cell growth upto 10 uM measured after 6 days by propidium iodide staining based analysis; type: functional; details: time 6.0 day; in short: as §1
[10] = test system: RXF 393; assay: Antiproliferative activity against human RXF 393 cells assessed as reduction in cell growth upto 10 uM measured after 6 days by propidium iodide staining based analysis; type: functional; details: time 6.0 day; in short: as §1
[11] = test system: HCT-116; assay: Induction of apoptosis in human HCT-116 cells assessed as increase in apoptotic cells incubated for 72 hrs by TUNEL staining based analysis (reference value: 2%); type: functional; details: dose 4 µmol/L, at 4 µM
[12] = biological target: RAC-alpha serine/threonine-protein kinase (Homo sapiens) (UniProt P31749); assay: Inhibition of PKBalpha (unknown origin) at 1 micromol/L relative to control; details: dose 1.0 µmol/L
In short: (§2)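 Commercial kinase profiler panel run to the provider's protocol, with the compound tested at 1 µmol/L. Activity is expressed as percent of kinase activity without compound.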

[13] = biological target: RAC-beta serine/threonine-protein kinase (Homo sapiens) (UniProt P31751); assay: Inhibition of PKBbeta (unknown origin) at 1 micromol/L relative to control; details: dose 1.0 µmol/L; in short: as §2
[14] = species: Homo sapiens; assay: Inhibition of p70S6K (unknown origin) at 1 micromol/L relative to control; details: dose 1.0 µmol/L; in short: as §2
[15] = biological target: Mitogen-activated protein kinase 12 (Homo sapiens) (UniProt P53778); assay: Inhibition of SAPK3 (unknown origin) at 1 micromol/L relative to control; details: dose 1.0 µmol/L; in short: as §2
[16] = biological target: Serine/threonine-protein kinase N2 (Homo sapiens) (UniProt Q16513); assay: Inhibition of PRK2 (unknown origin) at 1 micromol/L relative to control; details: dose 1.0 µmol/L; in short: as §2
[17] = biological target: Platelet-derived growth factor receptor alpha (Homo sapiens) (UniProt P16234); assay: Inhibition of PDGFRalpha (unknown origin) at 1 micromol/L relative to control; details: dose 1.0 µmol/L; in short: as §2
[18] = biological target: Proto-oncogene tyrosine-protein kinase Src (Homo sapiens) (UniProt P12931); assay: Inhibition of c-SRC (unknown origin) at 1 micromol/L relative to control; details: dose 1.0 µmol/L; in short: as §2
[19] = test system: HCT-116; assay: Inhibition of ERK in human HCT-116 cells at 1 micromol/L measured upto 4 hrs by Western blotting analysis; type: cell-based; details: dose 1.0 µmol/L
In short: (§3)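 Cultured tumor cells treated with 1 μmol/L drug; lysates in cell extraction buffer with protease inhibitors, western blotted with phospho-specific antibodies (pGSK3β Ser9, pAKT Thr308, phospho-ERK) alongside total GSK3β/AKT.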

[20] = biological target: Serine/threonine-protein kinase AKT (Homo sapiens) (UniProt P31751+Q9Y243+P31749); assay: Inhibition of AKT phosphorylation at Thr308 residue in human HCT-116 cells at 1 micromol/L upto 4 hrs by Western blotting analysis; type: cell-based; details: dose 1.0 µmol/L; in short: as §3
[21] = test system: U-87 MG; assay: Antitumor activity against human U-87 MG cells xenografted in athymic nude mouse assessed as reduction in tumor growth at 75 mg/kg, po administered twice daily measured after 21 days; type: functional, organism-based; details: U-87MG ATCC, time 21.0 day
In short: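 Female athymic nude mice, 6–8 weeks, 5 million cells s.c. flank in 1:1 serum-free medium/matrigel; at group mean 100 mm³, 75 mg/kg by gavage twice daily in 10% acacia for 21 days, n = 9/group, vehicle controls; caliper volume A²×B×0.536; two-way repeated measures analysis.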

[22] = Plasma concentration in athymic nude mouse xenografted with human HCT-116 cells at 75 mg/kg, po administered twice daily measured after 2 hrs by LC-MS analysis; type: ADME, organism-based
In short: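 Female athymic nude mice, 6–8 weeks old, received 5 million HCT116 cells s.c. in the flank in 1:1 serum-free medium and matrigel (n = 9 per group). Dosing began at a group mean tumor volume of 100 mm³: 75 mg/kg twice daily by gavage, suspended in 10% acacia in water. Plasma was taken on days 1 and 21 at 0.5–12 h post-dose and measured by LC-MS/MS.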

[23] = Drug concentration in athymic nude mouse plasma xenografted with human HCT-116 cells at 75 mg/kg, po administered twice daily measured after 8 to 12 hrs by LC-MS analysis; type: ADME, organism-based; details: in vivo, time 8-12 hrs
In short: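 HCT116-bearing nude mice given 75 mg/kg twice daily by gavage; plasma collected on day 1 and day 21 at 0.5, 1, 2, 4, 8 and 12 h after dose; drug quantified by LC-MS/MS.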

[24] = test system: HCT-116; assay: Antitumor activity against human HCT-116 cells xenografted in athymic nude mouse assessed as reduction in GSK3beta phosphorylation at serine 9 residue at 75 mg/kg, po administered twice daily measured after 12 hrs by Western blotting analysis; type: functional, organism-based
[25] = test system: HCT-116; assay: Antitumor activity against human HCT-116 cells xenografted in athymic nude mouse assessed as reduction in GSK3beta phosphorylation at serine 9 residue at 75 mg/kg, po administered twice daily measured after 2 hrs by ELISA method relative to control; type: functional; set-up: scale not given: the % may be the effect or the level left
In short: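 HCT116-bearing nude mice, 75 mg/kg by gavage; tumors and PBMCs harvested 0.5, 2, 4, 8 h post-dose, n = 5 per time point. PBMCs from five mice pooled via CPT tube. Lysates assayed by pGSK3β Ser9 immunometric ELISA (tumor 400–600 μg, PBMC 50–100 μg protein/well); percent of vehicle control, Dunnett/ANOVA.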

[26] = Antitumor activity against human HCT116 cells implanted in athymic nude mouse assessed as reduction in GSK3beta phosphorylation at serine 9 residue at 75 mg/kg, po administered twice daily measured after 2 to 4 hrs by ELISA method relative to control; set-up: scale not given: the % may be the effect or the level left; details: time 2-4 hrs

Sequence of Proto-oncogene tyrosine-protein kinase Src (Homo sapiens) (P12931 2-536 limits assumed): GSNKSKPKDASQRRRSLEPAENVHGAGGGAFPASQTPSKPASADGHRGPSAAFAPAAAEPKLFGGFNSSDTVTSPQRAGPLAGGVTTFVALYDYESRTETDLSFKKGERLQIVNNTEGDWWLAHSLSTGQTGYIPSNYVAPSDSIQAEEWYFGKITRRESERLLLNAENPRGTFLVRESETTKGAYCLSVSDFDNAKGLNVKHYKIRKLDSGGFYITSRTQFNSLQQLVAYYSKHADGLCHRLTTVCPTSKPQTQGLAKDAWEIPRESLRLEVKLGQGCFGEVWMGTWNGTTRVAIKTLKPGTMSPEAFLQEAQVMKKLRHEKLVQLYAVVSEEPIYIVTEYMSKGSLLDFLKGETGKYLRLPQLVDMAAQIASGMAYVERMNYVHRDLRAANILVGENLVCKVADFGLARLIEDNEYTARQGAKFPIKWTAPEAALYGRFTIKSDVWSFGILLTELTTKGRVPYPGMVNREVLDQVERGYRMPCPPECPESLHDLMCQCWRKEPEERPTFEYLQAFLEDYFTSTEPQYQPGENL
Sequence of RAC-alpha serine/threonine-protein kinase (Homo sapiens) (P31749 whole entry): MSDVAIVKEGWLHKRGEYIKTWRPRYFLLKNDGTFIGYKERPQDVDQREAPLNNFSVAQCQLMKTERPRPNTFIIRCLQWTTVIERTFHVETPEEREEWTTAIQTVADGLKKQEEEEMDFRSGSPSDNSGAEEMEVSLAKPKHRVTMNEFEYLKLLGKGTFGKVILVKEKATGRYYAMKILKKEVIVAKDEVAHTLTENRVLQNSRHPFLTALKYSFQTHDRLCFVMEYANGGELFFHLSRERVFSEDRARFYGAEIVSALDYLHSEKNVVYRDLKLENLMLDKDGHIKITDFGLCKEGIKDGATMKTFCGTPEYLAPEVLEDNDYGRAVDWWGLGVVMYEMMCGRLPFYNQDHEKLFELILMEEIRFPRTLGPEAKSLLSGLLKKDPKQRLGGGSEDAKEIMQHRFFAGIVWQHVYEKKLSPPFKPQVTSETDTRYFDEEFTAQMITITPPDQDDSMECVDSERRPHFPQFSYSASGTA
Sequence of Serine/threonine-protein kinase AKT (Homo sapiens) (P31749 whole entry, looked up): as the sequence (P31749 whole entry) above
Sequence of Serine/threonine-protein kinase AKT (Homo sapiens) (P31751 whole entry, looked up): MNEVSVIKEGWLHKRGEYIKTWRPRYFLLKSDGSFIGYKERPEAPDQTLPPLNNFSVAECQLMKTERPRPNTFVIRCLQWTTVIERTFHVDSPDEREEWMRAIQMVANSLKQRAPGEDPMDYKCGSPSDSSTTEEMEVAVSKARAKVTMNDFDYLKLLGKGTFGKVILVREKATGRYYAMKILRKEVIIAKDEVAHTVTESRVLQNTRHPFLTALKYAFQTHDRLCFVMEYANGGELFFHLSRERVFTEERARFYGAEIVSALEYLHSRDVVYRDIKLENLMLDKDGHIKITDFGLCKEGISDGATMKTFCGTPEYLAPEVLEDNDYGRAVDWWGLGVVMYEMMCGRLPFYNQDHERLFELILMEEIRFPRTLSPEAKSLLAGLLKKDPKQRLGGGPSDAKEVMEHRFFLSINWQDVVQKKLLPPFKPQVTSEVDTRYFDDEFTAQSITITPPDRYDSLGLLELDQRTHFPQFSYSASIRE
Sequence of Serine/threonine-protein kinase AKT (Homo sapiens) (Q9Y243 whole entry, looked up): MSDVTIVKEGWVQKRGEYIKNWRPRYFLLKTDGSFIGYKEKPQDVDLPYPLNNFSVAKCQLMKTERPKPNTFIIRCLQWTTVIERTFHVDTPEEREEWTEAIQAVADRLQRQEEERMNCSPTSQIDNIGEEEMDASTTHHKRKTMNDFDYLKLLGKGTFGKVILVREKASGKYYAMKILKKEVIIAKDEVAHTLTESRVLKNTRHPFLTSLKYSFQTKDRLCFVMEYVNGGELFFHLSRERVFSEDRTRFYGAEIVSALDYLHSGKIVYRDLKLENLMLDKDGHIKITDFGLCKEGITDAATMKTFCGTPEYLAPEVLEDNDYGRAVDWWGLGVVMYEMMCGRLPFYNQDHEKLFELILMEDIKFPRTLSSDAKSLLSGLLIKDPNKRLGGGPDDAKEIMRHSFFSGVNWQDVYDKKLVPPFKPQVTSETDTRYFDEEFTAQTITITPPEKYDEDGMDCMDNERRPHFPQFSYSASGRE
Sequence of Platelet-derived growth factor receptor alpha (Homo sapiens) (P16234 whole entry): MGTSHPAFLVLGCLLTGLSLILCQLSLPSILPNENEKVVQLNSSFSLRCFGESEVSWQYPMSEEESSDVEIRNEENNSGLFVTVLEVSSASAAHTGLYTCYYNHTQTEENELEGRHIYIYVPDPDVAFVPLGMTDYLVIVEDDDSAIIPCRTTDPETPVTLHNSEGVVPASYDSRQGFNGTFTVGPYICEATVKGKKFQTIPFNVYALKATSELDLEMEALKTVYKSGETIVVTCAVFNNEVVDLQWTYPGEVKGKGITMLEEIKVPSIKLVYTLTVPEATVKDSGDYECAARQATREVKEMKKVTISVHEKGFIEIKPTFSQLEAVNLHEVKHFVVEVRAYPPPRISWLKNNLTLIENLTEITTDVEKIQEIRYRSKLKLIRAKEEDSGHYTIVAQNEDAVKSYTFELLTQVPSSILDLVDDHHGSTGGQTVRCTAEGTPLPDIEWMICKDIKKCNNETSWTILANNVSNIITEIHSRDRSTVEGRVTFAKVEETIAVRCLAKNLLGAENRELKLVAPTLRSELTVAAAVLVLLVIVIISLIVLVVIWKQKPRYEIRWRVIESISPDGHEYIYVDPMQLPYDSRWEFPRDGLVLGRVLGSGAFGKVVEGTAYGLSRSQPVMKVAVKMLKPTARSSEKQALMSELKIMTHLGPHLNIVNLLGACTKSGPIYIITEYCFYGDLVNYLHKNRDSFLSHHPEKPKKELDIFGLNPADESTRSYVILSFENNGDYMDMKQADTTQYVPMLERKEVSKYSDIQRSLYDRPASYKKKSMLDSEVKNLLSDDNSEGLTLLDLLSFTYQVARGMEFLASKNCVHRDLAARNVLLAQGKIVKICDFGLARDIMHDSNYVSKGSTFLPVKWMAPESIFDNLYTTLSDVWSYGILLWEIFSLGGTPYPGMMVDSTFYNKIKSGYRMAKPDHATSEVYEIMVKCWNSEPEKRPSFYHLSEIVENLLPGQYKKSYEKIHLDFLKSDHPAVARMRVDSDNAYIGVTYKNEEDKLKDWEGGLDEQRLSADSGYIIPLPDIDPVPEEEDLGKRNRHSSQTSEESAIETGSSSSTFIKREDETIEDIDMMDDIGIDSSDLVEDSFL
Sequence of Mitogen-activated protein kinase 12 (Homo sapiens) (P53778 whole entry): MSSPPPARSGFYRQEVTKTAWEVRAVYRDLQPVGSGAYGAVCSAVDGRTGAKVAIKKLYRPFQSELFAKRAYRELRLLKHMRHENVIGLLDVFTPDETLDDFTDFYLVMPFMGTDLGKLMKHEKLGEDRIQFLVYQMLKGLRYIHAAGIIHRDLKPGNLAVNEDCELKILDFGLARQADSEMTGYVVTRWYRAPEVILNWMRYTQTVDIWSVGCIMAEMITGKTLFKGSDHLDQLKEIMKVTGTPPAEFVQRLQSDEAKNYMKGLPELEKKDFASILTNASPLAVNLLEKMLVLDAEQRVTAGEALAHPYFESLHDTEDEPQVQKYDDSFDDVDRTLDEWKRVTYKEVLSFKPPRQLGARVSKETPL
Sequence of Serine/threonine-protein kinase N2 (Homo sapiens) (Q16513 whole entry, looked up): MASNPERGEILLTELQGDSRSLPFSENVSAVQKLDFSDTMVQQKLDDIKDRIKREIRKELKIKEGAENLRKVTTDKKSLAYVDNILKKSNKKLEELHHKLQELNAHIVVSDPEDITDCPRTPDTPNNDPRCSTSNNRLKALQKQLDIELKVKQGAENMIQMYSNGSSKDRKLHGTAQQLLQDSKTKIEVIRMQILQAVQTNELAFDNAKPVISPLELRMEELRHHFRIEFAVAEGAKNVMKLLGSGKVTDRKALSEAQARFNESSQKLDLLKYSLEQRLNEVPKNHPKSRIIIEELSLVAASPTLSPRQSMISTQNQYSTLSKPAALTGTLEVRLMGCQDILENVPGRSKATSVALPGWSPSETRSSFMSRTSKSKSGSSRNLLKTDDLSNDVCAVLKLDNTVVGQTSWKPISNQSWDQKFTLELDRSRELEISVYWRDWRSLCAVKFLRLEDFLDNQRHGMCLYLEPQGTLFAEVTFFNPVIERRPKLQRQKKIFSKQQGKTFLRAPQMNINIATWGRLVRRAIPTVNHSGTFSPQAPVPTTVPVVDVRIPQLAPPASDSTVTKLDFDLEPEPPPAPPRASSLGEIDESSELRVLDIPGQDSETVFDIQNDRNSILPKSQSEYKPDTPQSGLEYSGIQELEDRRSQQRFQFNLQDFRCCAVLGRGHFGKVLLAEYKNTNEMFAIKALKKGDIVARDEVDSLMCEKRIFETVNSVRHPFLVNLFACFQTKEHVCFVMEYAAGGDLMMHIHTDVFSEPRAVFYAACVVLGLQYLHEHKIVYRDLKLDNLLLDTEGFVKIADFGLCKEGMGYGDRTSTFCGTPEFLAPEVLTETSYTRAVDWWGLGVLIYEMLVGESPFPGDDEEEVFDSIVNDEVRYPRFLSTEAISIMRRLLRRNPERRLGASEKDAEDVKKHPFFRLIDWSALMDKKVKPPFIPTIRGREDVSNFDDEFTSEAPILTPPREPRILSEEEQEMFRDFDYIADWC
Sequence of RAC-beta serine/threonine-protein kinase (Homo sapiens) (P31751 whole entry): as the sequence (P31751 whole entry, looked up) above

## Cl.Cn1cc(C2=C(c3cn(C4CCN(Cc5ccccn5)CC4)c4ccccc34)C(=O)NC2=O)c2ccccc21 [ENZASTAURIN HYDROCHLORIDE]
[1]
  Activity: Active
[2]
  Activity: inactive
[3]
  Activity: inactive
[4]
  Activity: inactive
[5]
  Activity: inactive
[6]
  Activity: inactive
[7]
  Activity: inactive
[8]
  Activity: inactive
[9]
  Activity: inactive
[10]
  Activity: inactive
[11]
  Activity: >50%
[12]
  % control activity: 75%
[13]
  % control activity: 100%
[14]
  % control activity: 52%
[15]
  % control activity: 88%
[16]
  % control activity: 88%
[17]
  % control activity: 86%
[18]
  % control activity: 101%
[19]
  inhibition: inactive
[20]
  inhibition: Active
[21]
  Activity: Active
[22]
  concentration at 2 h: 2000 nM
[23]
  Drug uptake: Not Active
[24]
  Activity: inactive
[25]
  Activity: 80%
[26]
  Activity: >60%
